Laboratory results from publication PMC11109934 (RSC Medicinal Chemistry, 2024).

What was measured:
BxPC3 cells = experiment: xCELLigence real time monitoring of cell proliferation, BxPC3; type: cell-based, human
[1] = test system: primary cultured mouse astrocytes; experiment: xCELLigence real time monitoring of cell proliferation, primary mouse astrocytes; type: cell-based; conditions: for reduction of cell index: primary cultured mouse astrocytes, after 72 hours
[2] = test system: BxPC3 human pancreatic cancer cells; experiment: CyQUANT viability assay, BxPC3; type: cell-based; conditions: 72 hours, compared to the control
How it was run: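 BxPC3 cells (DMEM, 10% FBS, 1% pen-strep-glutamine; passages 10–20) were seeded at 5 × 10^3/well. After 24 h they were exposed to test compound for 72 h, with 0.1% DMSO final. Medium was removed, then CyQUANT Direct nucleic acid stain plus background suppressor in HBSS was added for 1 h at 37 °C. Whole-well fluorescence was laser-scanned (Ex 488/Em 520, 100 μm pixels) and normalised to control (100% viability). At least 3 independent experiments, at least 4 replicates each.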

GL261-Luc cells = experiment: xCELLigence real time monitoring of cell proliferation, GL261-Luc; type: cell-based, mouse; conditions: for reduction of cell index: 72 hours
[3] = test system: caspase 3/7 activation in BxPC3 cells; experiment: Caspase 3/7 assay, BxPC3; type: cell-based, human; conditions: 72 hours; for increase in caspase 3/7 activation (apoptosis): 256 μM
How it was run: (§1)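 BxPC3 (5 × 10^3/well) or GL261-Luc (3 × 10^3/well) cells in DMEM, 10% FBS, 1% pen-strep-glutamine. After 24 h, exposed to test compound for 72 h in medium with 0.1% DMSO final. CellEvent caspase-3/7 green reagent added for 1 h at 37 °C. Whole-well fluorescence imaged (Ex 488/Em 520). Cells then fixed (3.7% PFA), permeabilised (0.3% Triton X-100), BSA-blocked and stained with CellTag 700 (Ex 685/Em 720). Caspase signal normalised to cell number, then expressed as fold over control. At least 3 independent experiments, at least 4 replicates each.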

[4] = test system: caspase 3/7 activation in GL261-Luc cells; experiment: Caspase 3/7 assay, GL261-Luc; type: cell-based, mouse; conditions: 72 hours; for increase in caspase 3/7 activation (apoptosis): 256 μM
How it was run: as §1

[5] = BxPC3 cells, 128 μM, after 72 hours, compared to the control
[6] = 128 μM, normalised to cell number (CellTag 700)

| Structure (SMILES) | reduction of viability (CyQUANT) ([2]; 128 μM) | reduction of cell index (BxPC3 cells; [5]) | reduction of cell index (GL261-Luc cells; 128 μM) | reduction of cell index ([1]; 128 μM) | reduction of viability (CyQUANT) ([2]; 256 μM) | reduction of cell index (BxPC3 cells; BxPC3 cells, 256 μM, 72 hours) | reduction of cell index (GL261-Luc cells; 256 μM) | reduction of cell index ([1]; 256 μM) | increase in caspase 3/7 activation (apoptosis) [3] | increase in caspase 3/7 activation (apoptosis) [4] | other results |
| --- | --- | --- | --- | --- | --- | --- | --- | --- | --- | --- | --- |
| Oc1ccc2ccccc2c1 [2-naphthol] | – | – | – | – | – | – | – | – | – | – | activity in real-time xCELLigence experiments (BxPC3 cells; 16 μM): notable activity; time until cell index declined (BxPC3 cells; BxPC3 cells, 128 μM): 8 h; ED50 (cell index) (BxPC3 cells; BxPC3 cells, 72-hour exposure time, xCELLigence): 21 µM; fold greater cytotoxicity than 1-naphthol (BxPC3 cells; BxPC3 cells, real time xCELLigence monitoring): 4 fold; time until cell index declined ([1]; primary cultured astrocytes, 128 μM): ≤ 4 h |
| OCc1ccccc1O [salicyl alcohol] | no significant effect | no significant effect | no significant effect | 11–17% | – | – | – | – | – | – | increase in caspase 3/7 activation [3, 6]: no effect; increase in caspase 3/7 activation [4, 6]: no effect |
| Oc1ccccc1 [phenol] | no significant effect | no significant effect | no significant effect | 11–17% | – | – | – | – | – | – | – |
| Oc1cccc2ccccc12 [1-naphthol, 1-Naphthol] | – | – | – | – | – | – | – | – | – | – | time until cytotoxicity began (GL261-Luc cells; 128 μM): 28 h |
| C[C@H](N)C(=O)OCc1ccccc1 [L-alanine benzyl ester] | – | – | – | – | no significant effect | no significant effect | no significant effect | 11–17% | no significant increase | no significant increase | – |
| CC(C)OC(=O)[C@H](C)N [L-alanine isopropyl ester] | – | – | – | – | no significant effect | no significant effect | no significant effect | 11–17% | no significant increase | no significant increase | – |
